Structures are written as SMILES. Activity calls are given as the source filed them. The calls are words filed in the database; no cut-off is given here.

In data set [1] the target is T1, Sodium channel protein type 5 subunit alpha (Homo sapiens, UniProt Q14524). As to the kind of experiment: Inhibition of human Nav1.5 assessed as inactivated-state block by patch-clamp electrophysiology/cell based assay. In short, it runs like this:
(§1)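 Automated parallel patch clamp (PatchXpress 7000A) on human Nav isoforms, room temperature. Compound tested at 0.1, 0.3, 1, 3, 10, 30 and 100 μM, two to four cells per concentration, 5 min exposure each. Use-dependence on Nav1.1 and Nav1.8/β3 by double pulse protocol: holding -80 mV, prepulse -120 mV, then pulse 1 to 0 mV for 200 ms.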
In general terms: The patch-clamp technique gives a direct electrical read-out from membranes.

In data set [2] the test system is Mus musculus. As to the kind of experiment: Toxicity in mouse assessed as motor coordination at 5 to 50 mg/kg, ip from day -1 to day 2 by RotaRod assay. The format is organism-based. More on the design: dose 5-50 mg/kg, route intraperitoneal. The settings on record: in vivo. A general note: In the rotarod test animals must keep their balance on a rotating rod.
The nature of data set [3]: Metabolic stability in rat liver microsomes assessed as drug turnover at 1 uM at 40 mins by LC-MS/MS analysis. The format is ADME. The settings on record: read-out: Drug metabolism. In short, it runs like this: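 Compound at 1 μM was incubated (n=2) with pooled rat liver microsomes (0.25 mg protein/ml) at 37°C for 0 and 40 min. Reactions were stopped with acetonitrile containing an internal standard, and parent disappearance was measured by LC-MS/MS. Percentage turnover was taken from peak heights relative to the zero-time samples.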

Data set [4] deals with T2, Sodium channel protein type 4 subunit alpha (Homo sapiens, UniProt P35499). As to the kind of experiment: Inhibition of human Nav1.4 assessed as tonic block by patch-clamp electrophysiology/cell based assay. In short, it runs like this:
as §1

Data set [5] in a line: Displacement of [3H]sipatrigine from Wistar rat brain synaptosomes voltage-gated sodium channel by liquid scintillation counting. The format is subcellular. (In general: Displacement assays read how much labelled ligand stays bound in the presence of the test substance.)
The target of data set [6] is T2, Sodium channel protein type 4 subunit alpha. As to the kind of experiment: Inhibition of human Nav1.4 assessed as 10 Hz block by patch-clamp electrophysiology/cell based assay. In short, it runs like this:
as §1

Data set [7] deals with T3, Sodium channel protein type 1 subunit alpha (Homo sapiens, UniProt P35498). Description: Inhibition of human Nav1.1 assessed as 10 Hz block using double pulse protocol by patch-clamp electrophysiology/cell based assay. The method, boiled down: as §1
The target of data set [8] is T3, Sodium channel protein type 1 subunit alpha. Description: Inhibition of human Nav1.1 assessed as inactivated-state block using double pulse protocol by patch-clamp electrophysiology/cell based assay. The method, boiled down: as §1
Data set [9] deals with Mus musculus. As to the kind of experiment: Neuroprotective activity in C57BL/6-Cg-Tg(Thy1-CFP)23Jrs.Tg(Tcra2D2, Tcrb2D2)1Kuch/J transgenic mouse optic neuritis model assessed as reduction in retinal loss measured as number of cells at 5 mg/kg, ip (reference value: 914 +/- 89 cells). The format is functional. The settings on record: route intraperitoneal.
For data set [10], the target named is T4, Sodium channel protein type 8 subunit alpha (Homo sapiens, UniProt Q9UQD0). Description: Inhibition of human Nav1.6 assessed as tonic block by patch-clamp electrophysiology/cell based assay. The method, boiled down: (§2)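 Automated parallel patch clamp on cells expressing human Nav isoforms (hNav1.1 to hNav1.8/β3), at room temperature. Compounds were tested at 0.1, 0.3, 1, 3, 10, 30 and 100 μM. Each exposure lasted 5 min, with two to four cells per concentration.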

Data set [11] has as its system Mus musculus. Description: Neuroprotective activity in C57BL/6-Cg-Tg(Thy1-CFP)23Jrs.Tg(Tcra2D2, Tcrb2D2)1Kuch/J transgenic mouse optic neuritis model assessed as increase in ganglion cell survival at 5 mg/kg, ip. The class given is functional, organism-based. More on the design: dose 5 mg/kg.
The target in data set [12] is T3, Sodium channel protein type 1 subunit alpha. Description: Inhibition of human Nav1.1 assessed as tonic block using double pulse protocol by patch-clamp electrophysiology/cell based assay. The method, boiled down: as §1
Data set [13] concerns the target T4, Sodium channel protein type 8 subunit alpha. As to the kind of experiment: Inhibition of human Nav1.6 assessed as inactivated-state block by patch-clamp electrophysiology/cell based assay. In short, it runs like this: as §2
The species entered for data set [14] is Rattus norvegicus. Description: Neuroprotective activity in oxygen/glucose deprivation-induced Wistar rat hippocampal slice assessed as inhibition of cell death by measuring ATP level at 50 uM. The format is functional.
Data set [15] deals with T5, Sodium channel protein type 3 subunit alpha (Homo sapiens, UniProt Q9NY46). Description: Inhibition of human Nav1.3 assessed as 10 Hz block by patch-clamp electrophysiology/cell based assay. The method, boiled down: (§3)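 Automated parallel patch-clamp (PatchXpress 7000A) on cells expressing human Nav1.3, run at room temperature. Compounds were tested at 0.1, 0.3, 1, 3, 10, 30 and 100 μM, each in two to four cells, with 5 min exposure per concentration.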
T5 sequence (Q9NY46 whole entry): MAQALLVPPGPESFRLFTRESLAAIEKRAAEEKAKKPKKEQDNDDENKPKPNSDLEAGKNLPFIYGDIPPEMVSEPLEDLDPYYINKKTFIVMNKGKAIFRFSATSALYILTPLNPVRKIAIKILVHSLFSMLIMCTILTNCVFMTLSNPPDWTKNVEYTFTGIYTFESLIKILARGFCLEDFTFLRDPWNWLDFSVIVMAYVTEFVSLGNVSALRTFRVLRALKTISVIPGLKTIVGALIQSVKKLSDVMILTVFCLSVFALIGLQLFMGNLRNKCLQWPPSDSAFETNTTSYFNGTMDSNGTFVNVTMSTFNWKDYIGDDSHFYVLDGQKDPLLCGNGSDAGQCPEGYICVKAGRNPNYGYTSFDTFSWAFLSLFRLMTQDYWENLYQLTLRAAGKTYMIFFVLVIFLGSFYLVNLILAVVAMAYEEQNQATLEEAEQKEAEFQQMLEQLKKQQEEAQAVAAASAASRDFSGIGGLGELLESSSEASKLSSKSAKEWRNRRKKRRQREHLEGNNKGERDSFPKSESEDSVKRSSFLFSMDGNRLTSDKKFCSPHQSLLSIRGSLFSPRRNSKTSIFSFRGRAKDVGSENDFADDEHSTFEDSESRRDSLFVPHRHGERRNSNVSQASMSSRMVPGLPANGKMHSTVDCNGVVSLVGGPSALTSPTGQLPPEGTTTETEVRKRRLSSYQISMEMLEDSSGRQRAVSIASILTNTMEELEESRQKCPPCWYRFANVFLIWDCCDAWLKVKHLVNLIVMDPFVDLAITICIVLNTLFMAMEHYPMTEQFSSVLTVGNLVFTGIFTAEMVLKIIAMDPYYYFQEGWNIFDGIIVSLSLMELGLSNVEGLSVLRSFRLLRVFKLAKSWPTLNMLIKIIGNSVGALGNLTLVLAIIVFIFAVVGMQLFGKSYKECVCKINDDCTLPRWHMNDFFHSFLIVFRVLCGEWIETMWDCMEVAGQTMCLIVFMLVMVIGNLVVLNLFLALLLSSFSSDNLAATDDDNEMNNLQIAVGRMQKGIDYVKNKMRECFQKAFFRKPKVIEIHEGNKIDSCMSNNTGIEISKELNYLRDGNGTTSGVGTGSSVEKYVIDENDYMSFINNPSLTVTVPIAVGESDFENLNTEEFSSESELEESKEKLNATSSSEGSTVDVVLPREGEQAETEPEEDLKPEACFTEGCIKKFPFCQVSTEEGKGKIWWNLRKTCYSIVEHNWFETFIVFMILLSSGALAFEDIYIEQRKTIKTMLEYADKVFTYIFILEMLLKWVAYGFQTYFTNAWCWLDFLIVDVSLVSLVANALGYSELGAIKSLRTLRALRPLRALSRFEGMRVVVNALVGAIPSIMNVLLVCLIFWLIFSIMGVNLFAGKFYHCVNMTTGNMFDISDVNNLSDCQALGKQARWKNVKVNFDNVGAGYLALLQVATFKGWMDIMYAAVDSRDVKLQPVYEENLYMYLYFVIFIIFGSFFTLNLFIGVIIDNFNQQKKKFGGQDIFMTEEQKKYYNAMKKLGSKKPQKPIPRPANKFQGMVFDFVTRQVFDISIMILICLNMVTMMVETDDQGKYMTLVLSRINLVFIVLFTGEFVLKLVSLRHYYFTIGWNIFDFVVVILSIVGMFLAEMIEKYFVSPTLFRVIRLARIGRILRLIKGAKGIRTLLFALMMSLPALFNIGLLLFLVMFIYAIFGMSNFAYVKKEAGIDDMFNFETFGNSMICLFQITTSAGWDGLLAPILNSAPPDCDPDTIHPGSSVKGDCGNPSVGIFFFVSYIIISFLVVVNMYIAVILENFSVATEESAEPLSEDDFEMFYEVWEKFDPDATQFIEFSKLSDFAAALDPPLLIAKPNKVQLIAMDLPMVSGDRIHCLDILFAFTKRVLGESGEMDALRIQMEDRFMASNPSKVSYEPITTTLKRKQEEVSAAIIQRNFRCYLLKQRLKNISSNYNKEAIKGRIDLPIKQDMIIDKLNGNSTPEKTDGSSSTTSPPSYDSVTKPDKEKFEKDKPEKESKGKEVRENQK

Data set [16] deals with T4, Sodium channel protein type 8 subunit alpha. As to the kind of experiment: Inhibition of human Nav1.6 assessed as 10 Hz block by patch-clamp electrophysiology/cell based assay. In short, it runs like this:
as §2

Data set [17] deals with T2, Sodium channel protein type 4 subunit alpha. Description: Inhibition of human Nav1.4 assessed as inactivated-state block by patch-clamp electrophysiology/cell based assay. The method, boiled down:
as §1

For data set [18], the target named is T1, Sodium channel protein type 5 subunit alpha. As to the kind of experiment: Inhibition of human Nav1.5 assessed as tonic block by patch-clamp electrophysiology/cell based assay. The method, boiled down: as §1
The target in data set [19] is T5, Sodium channel protein type 3 subunit alpha. Description: Inhibition of human Nav1.3 assessed as tonic block by patch-clamp electrophysiology/cell based assay. In short, it runs like this: as §3
Data set [20] has the same target. As to the kind of experiment: Inhibition of human Nav1.3 assessed as inactivated-state block by patch-clamp electrophysiology/cell based assay. In short, it runs like this: as §3
For data set [21], the system named is Mus musculus. Description: Immunosuppressive activity in […] oxazolone-induced ABH mouse assessed as effect on cell proliferation response in draining lymph node at 5 to 50 mg/kg, ip from day -1 to day 2 by local lymph node assay. The class given is functional, organism-based.
For data set [22], the species on record is Rattus norvegicus. The settings on record: Wistar, 1 uM.
Data set [23] is filed under the species Rattus norvegicus. As to the kind of experiment: Neuroprotective activity in oxygen/glucose deprivation-induced Wistar rat hippocampal slice assessed as inhibition of cell death by measuring ATP level at 3 uM. The class given is functional.
For data set [24], the species on record is Rattus norvegicus. As to the kind of experiment: Neuroprotective activity in oxygen/glucose deprivation-induced Wistar rat hippocampal slice assessed as inhibition of cell death by measuring ATP level at 30 uM normalized to tetrodotoxin. The class given is functional.
For data set [25], the species on record is Rattus norvegicus. Description: Neuroprotective activity in oxygen/glucose deprivation-induced Wistar rat hippocampal slice assessed as inhibition of cell death by measuring ATP level. The class given is functional.
Data set [26] has as its target T6, Sodium channel protein type 9 subunit alpha (Homo sapiens, UniProt Q15858). Description: Inhibition of human Nav1.7 assessed as inactivated-state block by patch-clamp electrophysiology/cell based assay.
For data set [27], the target named is T7, Sodium channel protein type 2 subunit alpha (Homo sapiens, UniProt Q99250). Description: Inhibition of human Nav1.2 assessed as 10 Hz block by patch-clamp electrophysiology/cell based assay.
Data set [28] concerns the target T7, Sodium channel protein type 2 subunit alpha. As to the kind of experiment: Inhibition of human Nav1.2 assessed as tonic block by patch-clamp electrophysiology/cell based assay.
Data set [29] has as its target T8, Sodium channel protein type 10 subunit alpha (Homo sapiens, UniProt Q9Y5Y9). As to the kind of experiment: Inhibition of human Nav1.8 assessed as tonic block using double pulse protocol by patch-clamp electrophysiology/cell based assay. In short, it runs like this: as §1
The target in data set [30] is T6, Sodium channel protein type 9 subunit alpha. Description: Inhibition of human Nav1.7 assessed as 10 Hz block by patch-clamp electrophysiology/cell based assay.
Data set [31] concerns the target T1, Sodium channel protein type 5 subunit alpha. Description: Inhibition of human Nav1.5 assessed as 10 Hz block by patch-clamp electrophysiology/cell based assay. In short, it runs like this: as §1
Data set [32] deals with T8, Sodium channel protein type 10 subunit alpha. Description: Inhibition of human Nav1.8 assessed as inactivated-state block using double pulse protocol by patch-clamp electrophysiology/cell based assay. The method, boiled down:
as §1

For data set [33], the target named is T6, Sodium channel protein type 9 subunit alpha. Description: Inhibition of human Nav1.7 assessed as tonic block by patch-clamp electrophysiology/cell based assay.
In data set [34] the target is T7, Sodium channel protein type 2 subunit alpha. Description: Inhibition of human Nav1.2 assessed as inactivated-state block by patch-clamp electrophysiology/cell based assay.
Data set [35] concerns the target T8, Sodium channel protein type 10 subunit alpha. As to the kind of experiment: Inhibition of human Nav1.8 assessed as 10 Hz block using double pulse protocol by patch-clamp electrophysiology/cell based assay. The method, boiled down:
as §1

T1 sequence (Q14524 whole entry, canonical isoform): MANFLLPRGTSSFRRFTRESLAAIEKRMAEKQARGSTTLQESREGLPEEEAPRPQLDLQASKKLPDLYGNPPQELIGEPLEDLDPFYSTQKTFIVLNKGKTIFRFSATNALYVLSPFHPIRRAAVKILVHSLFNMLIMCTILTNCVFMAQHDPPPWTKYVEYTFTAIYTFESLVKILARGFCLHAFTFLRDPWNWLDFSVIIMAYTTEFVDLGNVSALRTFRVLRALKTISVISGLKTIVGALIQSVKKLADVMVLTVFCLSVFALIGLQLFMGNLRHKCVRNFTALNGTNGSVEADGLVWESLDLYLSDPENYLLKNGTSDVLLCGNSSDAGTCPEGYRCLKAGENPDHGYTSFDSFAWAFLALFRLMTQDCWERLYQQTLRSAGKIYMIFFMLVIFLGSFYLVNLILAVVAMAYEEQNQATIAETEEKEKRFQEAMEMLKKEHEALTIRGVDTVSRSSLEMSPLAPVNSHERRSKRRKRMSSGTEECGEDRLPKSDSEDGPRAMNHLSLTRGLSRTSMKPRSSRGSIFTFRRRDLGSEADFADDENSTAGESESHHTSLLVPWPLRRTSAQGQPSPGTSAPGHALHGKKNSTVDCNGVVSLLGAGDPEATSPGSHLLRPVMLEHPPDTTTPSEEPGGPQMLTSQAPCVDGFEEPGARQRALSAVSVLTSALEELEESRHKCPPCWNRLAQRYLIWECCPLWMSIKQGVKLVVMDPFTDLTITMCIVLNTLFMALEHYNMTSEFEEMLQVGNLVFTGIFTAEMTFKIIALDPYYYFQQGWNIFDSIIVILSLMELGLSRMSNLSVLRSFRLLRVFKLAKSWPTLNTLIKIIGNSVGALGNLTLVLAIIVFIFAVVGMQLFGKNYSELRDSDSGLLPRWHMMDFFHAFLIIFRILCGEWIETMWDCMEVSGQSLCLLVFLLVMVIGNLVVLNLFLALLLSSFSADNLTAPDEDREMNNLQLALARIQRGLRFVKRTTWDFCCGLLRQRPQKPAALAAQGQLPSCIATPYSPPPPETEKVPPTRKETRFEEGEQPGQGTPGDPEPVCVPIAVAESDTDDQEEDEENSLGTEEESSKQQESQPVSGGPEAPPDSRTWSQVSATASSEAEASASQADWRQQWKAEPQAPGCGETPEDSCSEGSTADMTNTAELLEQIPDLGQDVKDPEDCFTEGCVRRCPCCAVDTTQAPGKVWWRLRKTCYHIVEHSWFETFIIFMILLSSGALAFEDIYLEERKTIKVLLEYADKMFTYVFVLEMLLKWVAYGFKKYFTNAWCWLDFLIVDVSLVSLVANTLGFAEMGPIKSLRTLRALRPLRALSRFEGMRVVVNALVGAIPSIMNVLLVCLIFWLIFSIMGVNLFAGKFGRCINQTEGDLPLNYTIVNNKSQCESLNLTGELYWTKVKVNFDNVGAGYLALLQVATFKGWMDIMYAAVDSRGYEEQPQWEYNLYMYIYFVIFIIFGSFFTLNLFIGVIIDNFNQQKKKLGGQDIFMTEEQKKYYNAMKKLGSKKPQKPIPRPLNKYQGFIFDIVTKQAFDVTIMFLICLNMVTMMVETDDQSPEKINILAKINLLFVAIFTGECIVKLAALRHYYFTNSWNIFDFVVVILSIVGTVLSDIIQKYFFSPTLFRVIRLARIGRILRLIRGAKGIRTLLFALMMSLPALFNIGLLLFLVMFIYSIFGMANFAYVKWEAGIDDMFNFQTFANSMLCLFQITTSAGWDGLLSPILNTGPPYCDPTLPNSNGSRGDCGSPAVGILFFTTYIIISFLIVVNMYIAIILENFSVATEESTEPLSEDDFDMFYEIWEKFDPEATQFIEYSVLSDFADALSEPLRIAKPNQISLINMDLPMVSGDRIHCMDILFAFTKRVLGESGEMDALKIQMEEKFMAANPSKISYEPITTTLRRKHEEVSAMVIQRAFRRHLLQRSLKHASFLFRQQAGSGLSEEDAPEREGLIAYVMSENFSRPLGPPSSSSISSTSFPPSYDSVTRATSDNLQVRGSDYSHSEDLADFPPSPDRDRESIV

As to `O=C(NCc1noc(-c2nn(CCn3ccnc3)c3ccccc23)n1)c1ccccc1`, the 50% inhibitory concentration (IC50) (in general, the point on the concentration scale where inhibition reaches its midpoint) in data set [1] was 19 µM; in data set [4], above 100 µM; in data set [5], 13 µM; in data set [6] it was 56 µM; in [7], above 100 µM; in data set [8] it was 21 µM. For the same compound, the IC50 in data set [10] was above 100 µM; in [12], above 100 µM; in data set [13] it was 24 µM; in data set [15] it was above 100 µM; in [16], above 100 µM; in data set [17] it was 24 µM. Moreover, the values for the half-maximal inhibitory concentration (IC50) in data set [18], in data set [19] and in [20] were above 100 µM, above 100 µM and 22 µM, respectively. In addition, the Activity entry in the data set with Mus musculus [2] is listed as “Non-toxic”; with Mus musculus [9], 1298 /mm2. The metabolised at 40 min, 1 µM in data set [3] stood at 47%. The outcome in the data set on Mus musculus [11] was Active. Besides, in the data set filed under Rattus norvegicus [14], the inhibition – broadly, the drop in the measured response relative to a control, in per cent – at 50 µM was 47%. Also, in the data set with Mus musculus [21], the inhibition entry was “inactive”.

`NC1=N[C@H](O)[C@H]2[C@H]3O[C@]4(O)O[C@@H]([C@@H](O)[C@@]2(N1)[C@@H]4O)[C@]3(O)CO` returned an inhibition in the data set filed under Rattus norvegicus [22] of 100%.

Consider `CN1CCN(c2ncc(-c3cc(Cl)cc(Cl)c3Cl)c(N)n2)CC1` [SIPATRIGINE], for which the inhibition at 3 µM in the data set listed under Rattus norvegicus [23] is 93%.

On to `Nc1nnc(-c2cccc(Cl)c2Cl)c(N)n1` [LAMOTRIGINE], for which, in the data set filed under Rattus norvegicus [24], the “inhibition (INH)” value was determined as 33%.

Regarding `O=S(=O)(NCc1noc(-c2c3ccccc3nn2CCn2ccnc2)n1)c1ccccc1`, the metabolised at 40 min, 1 µM in [3] amounted to 97%. This compound also registered an IC50 in [5] of 1.7 µM. The concentration giving a half-maximal response (EC50) (as a rule, the concentration giving half of the maximal effect) in the data set listed under Rattus norvegicus [25] was 29.5 µM. Besides, the inhibition at 50 µM in the data set filed under Rattus norvegicus [14] was 38%.

The compound `COc1cccc(C(=O)NCc2noc(-c3c4ccccc4nn3CCn3ccnc3)n2)c1OC` gave a half-maximal inhibitory concentration (IC50) in [5] of 5.8 µM. Besides, the EC50 in the data set filed under Rattus norvegicus [25] was determined as 12.3 µM. Further, in the data set listed under Rattus norvegicus [14], the inhibition at 50 µM was determined as 88%.

For `O=C(NCc1noc(-c2c3ccccc3nn2CCn2ccnc2)n1)c1cccc(OC(F)(F)F)c1`, the IC50 came out at 3.02 µM in data set [26]; 0.92 µM in data set [1]; 18.3 µM in data set [4]; 24.1 µM in [27]; 65 µM in [28]; 10.5 µM in data set [6]. Further, the concentration for half-maximal inhibition (IC50) in [29] was 6.34 µM; in data set [7] it was 8.54 µM; in data set [8] it was 2.55 µM; in data set [10], above 100 µM; in [30], 4.82 µM; in [12], 15.3 µM. Also, the IC50 came out at 14.8 µM in data set [31]; 3.32 µM in data set [13]; 3.77 µM in data set [32]; 97 µM in data set [15]; 32.2 µM in [16]; 5.64 µM in data set [33]. Further, the IC50 is 4.58 µM in [17]; 36 µM in data set [18]; above 100 µM in data set [19]; 4.76 µM in data set [20]; 3.54 µM in data set [34]; 5.66 µM in data set [35]. In addition, in the data set filed under Rattus norvegicus [14], the inhibition at 50 µM was found to be 78%.

(Values after ChEMBL document CHEMBL3232919, “Imidazol-1-ylethylindazole voltage-gated sodium channel ligands are neuroprotective during optic neuritis in a mouse model of multiple sclerosis” (J Med Chem, 2014).)
